The source made the active and inactive calls. The calls are words filed in the database; no cut-off is given here.
Columns and labels:
[1] = Octanol/water partition coefficient, logP of compound; assay type: physicochemical
[2] = Prodrug conversion in human MDA-MB-231 cells assessed as increase in Pin1 level at 5 uM in presence of 100 uM TrpGc Hint1 inhibitor; assay type: ADME, cell-based; conditions: mda-mb-231, 5 µM
Method in brief: (§1)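 MDA-MB-231 cells treated over a dose series for 72 h (longer than 24 h), with or without the Hint1 inhibitor TrpGc at 100 μM. Pin1 abundance at normal temperature used as the read-out.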

[3] = Prodrug release in human K562 cells assessed as 1R-phosphate binding to Pin1 at 25 uM after 5 hrs by Western blot based cellular thermal shift assay; assay type: ADME, cell-based; conditions: k562, 5 h
Method in brief: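 K562 cells exposed to prodrug at 25 μM or 0.25% DMSO for 5 h, then heated across 38–60 °C and lysed. Soluble Pin1 measured by Western blot. Three independent experiments, error as SEM.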

[4] = Prodrug conversion in human MDA-MB-231 cells assessed as increase in Pin1 level mesured longer than 24 hrs; assay type: ADME, cell-based; conditions: mda-mb-231, 24 h; method in brief: as §1
[5] = target: Peptidyl-prolyl cis-trans isomerase NIMA-interacting 1 (Homo sapiens, UniProt Q13526); test: Displacement of FITC-WFYpSPFLE from human Pin1 (45-163) catalytic domain by fluorescence polarization assay
Peptidyl-prolyl cis-trans isomerase NIMA-interacting 1, sequence (Q13526 whole entry, the tested form may be a part): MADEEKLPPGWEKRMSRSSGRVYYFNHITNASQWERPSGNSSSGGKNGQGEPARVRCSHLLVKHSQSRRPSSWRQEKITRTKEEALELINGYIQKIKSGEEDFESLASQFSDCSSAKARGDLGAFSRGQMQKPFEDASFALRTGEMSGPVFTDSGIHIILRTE

[6] = Prodrug conversion in human K562 cells assessed as cytosolic enzyme product of 1-R-phosphate after 5 hrs by UPLC-MS analysis; assay type: ADME, cell-based; conditions: k562, 5 h
Method in brief: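 K562 cells exposed 5 h in serum-free medium, then washed extensively, centrifuged and extracted with ethyl acetate. Products quantified by UPLC-MS. DMSO solvent control subtracted as background. Average of duplicates with full range.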

PC-3 [7] = test: Antiproliferative activity in human PC-3 cells after 72 hrs by ATP-Glo assay; assay type: functional, cell-based
Method in brief: (§2)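 PC3 cells grown to higher confluence, compound exposure 72 h. Proliferation read by ATP-Glo luminescence or by MTT.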

[8] = Prodrug conversion in cell free extract; assay type: ADME
Method in brief: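 Cell-free control run in medium without cells, then ethyl acetate extraction and UPLC-MS for the intermediate and the free phosphate.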

[9] = Prodrug release in human MDA-MB-231 cells assessed as 1R-phosphate binding to Pin1 at 25 uM at fixed temperature 48 degC by Western blot based assay; assay type: ADME, cell-based; conditions: mda-mb-231, 25 µM
Method in brief: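 MDA-MB-231 cells dosed at 25 μM or with 0.25% DMSO for 5 h, heated at a fixed 48 °C and lysed. Soluble Pin1 measured by Western blot in biological quadruplicates.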

PC-3 [10] = test: Antiproliferative activity in human PC-3 cells after 72 hrs by MTT assay; assay type: functional, cell-based; method in brief: as §2
PC-3 [11] = test: Inhibition of colony formation in human PC-3 cells; assay type: functional, cell-based
Method in brief: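 PC3 cells treated at low density, colony formation scored. Mean of triplicate experiments, error as SD.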

Row | SMILES | logP [1] | Drug metabolism [2] | Drug metabolism [3] | Drug metabolism [4] | IC50 [5] | Drug metabolism [6] | Activity (PC-3 [7]) | Drug metabolism [8] | Drug metabolism [9] | Activity (PC-3 [10]) | inhibition (PC-3 [11])
1 | O=C(N[C@@H](COP(=O)(O)O)Cc1ccccc1)c1cc2ccccc2s1 | < -4.6 | – | – | – | – | – | – | – | – | – | –
2 | CCOC(=O)CNP(=O)(OC[C@@H](Cc1ccccc1)NC(=O)c1cc2ccccc2s1)Oc1ccccc1 (some centres undefined) | 0.27 | Metabolite_Notdetected | Metabolite_Detected | Metabolite_Detected | > 10 µM | Metabolite_Detected | inactive | Metabolite_Notdetected | Metabolite_Detected | inactive | Active
3 | CCOC(=O)CNP(=O)(OC[C@H](Cc1ccccc1)NC(=O)c1cc2ccccc2s1)Oc1ccccc1 (some centres undefined) | – | – | – | – | > 10 µM | – | – | – | – | – | inactive

Reference: ChEMBL document CHEMBL4725411, “A Phosphoramidate Strategy Enables Membrane Permeability of a Non-nucleotide Inhibitor of the Prolyl Isomerase Pin1” (ACS Med Chem Lett, 2020)
